Consider 50 compounds from ChEMBL document CHEMBL1681637, “Synthesis and antitubercular activity of monocyclic nitroimidazoles: insights from econazole” (Bioorg Med Chem Lett, 2011).

As usually defined, the MIC is the least concentration at which growth counts as inhibited. The term IC50 denotes the point on the concentration scale where inhibition reaches its midpoint.

The structures appear in SMILES notation. ≈ marks a conversion by molar mass, not a printed value. A value given as a limit tells only on which side of the number the result lay.

One experiment relates to Candida albicans. Kind of experiment: Antifungal activity against Candida albicans ATCC 90027 after 48 hrs by broth microdilution method. The settings on record: ATCC 90027, 48 h. In kind it is functional. (In general: Dilution methods test growth across graded concentrations, often in twofold steps.)
For the next experiment, the system named is Vero. The experiment in a line: Cytotoxicity against african green monkey Vero cells by MTT assay. In kind it is cell-based. The settings on record: Chlorocebus sabaeus. Summed up: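 Vero cells were exposed to compound stocks made in DMSO and serially diluted 2-fold in RPMI 1640 medium. The top test concentration varied between compounds because of limited solubility. MTT read-out followed the kit manufacturer's protocol.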

Turning to `COc1nc([N+](=O)[O-])cn1CC(OCc1ccc(F)cc1)c1ccc(Cl)cc1Cl` (racemic), in the experiment on Candida albicans, the MIC is > 256 µg/mL. The half-maximal inhibitory concentration (IC50) in the experiment on Vero is > 13 µg/mL.
`Clc1ccc(COC(Cn2ccnc2)c2ccc(Cl)cc2Cl)cc1` (stereo not drawn) [ECONAZOLE] displayed a minimal inhibitory concentration (MIC) with Candida albicans of 16 µg/mL (≈ 41.9 µM).
In the case of `Cc1nc([N+](=O)[O-])cn1CC(OCc1ccc(Cl)cc1)c1ccc(Cl)cc1Cl` (racemic), in the experiment on Candida albicans, the minimum inhibitory concentration (MIC) was > 256 µg/mL. Further, the half-inhibitory concentration (IC50) in the experiment with Vero is > 31 µg/mL.
For `COc1nc([N+](=O)[O-])cn1CC(OCc1ccc(Cl)cc1)c1ccc(F)cc1F` (racemic), in that order: > 256 µg/mL and > 13 µg/mL.
Consider `O=[N+]([O-])c1cn(CC(OCc2ccc(Cl)cc2)c2ccc(Cl)cc2Cl)cn1` (racemic), for which the MIC with Candida albicans was > 256 µg/mL. The IC50 with Vero is > 16 µg/mL.
The like results for `COc1nc([N+](=O)[O-])cn1CC(O)c1ccc(F)cc1F` (racemic) were, in that order, > 256 µg/mL and > 100 µg/mL.
For `CSc1nc([N+](=O)[O-])cn1CC(O)c1ccc(Cl)cc1Cl` (racemic), in that order: > 256 µg/mL and 59 µg/mL (≈ 169 µM).
Take `O=[N+]([O-])c1cn(CC(OCc2ccc(Cl)cc2)c2ccc(F)cc2F)cn1` (racemic): the MIC against Candida albicans is > 256 µg/mL. Further, the half-inhibitory concentration (IC50) with Vero was > 25 µg/mL.
Take `O=[N+]([O-])c1cn(CC(OCc2ccc(OC(F)(F)F)cc2)c2ccc(Cl)cc2Cl)cn1` (racemic): the minimal inhibitory concentration (MIC) in the experiment on Candida albicans was > 256 µg/mL. The IC50 with Vero is > 25 µg/mL.
Turning to `CSc1nc([N+](=O)[O-])cn1CC(OCc1cc(F)cc(F)c1)c1ccc(Cl)cc1Cl` (racemic), the MIC with Candida albicans was > 256 µg/mL. For the same compound, in the experiment with Vero, the IC50 was > 135 µg/mL.
In the case of `COc1nc([N+](=O)[O-])cn1CC(OCc1ccc(OC(F)(F)F)cc1)c1ccc(Cl)cc1Cl` (racemic), the MIC against Candida albicans is > 256 µg/mL. In the experiment on Vero, the IC50 is > 13 µg/mL.
On to `COc1nc([N+](=O)[O-])cn1CC(O)c1ccc(C)cc1C` (racemic), for which the MIC in the experiment on Candida albicans is > 256 µg/mL. The compound also had an IC50 in the experiment with Vero of 84 µg/mL (≈ 288 µM).
Turning to `Cc1nc([N+](=O)[O-])cn1CC(O)c1ccc(Cl)cc1Cl` (racemic), the minimal inhibitory concentration (MIC) with Candida albicans was > 256 µg/mL. Besides, the half-inhibitory concentration (IC50) in the experiment on Vero is > 250 µg/mL.
As for `COc1nc([N+](=O)[O-])cn1CC(OCc1cc(F)cc(F)c1)c1ccc(Cl)cc1Cl` (racemic), the MIC in the experiment on Candida albicans is > 256 µg/mL. For the same compound, the IC50 in the experiment on Vero is > 50 µg/mL.
Turning to `O=[N+]([O-])c1ccc(C(O)Cn2cc([N+](=O)[O-])nc2Br)cc1` (racemic), the MIC in the experiment with Candida albicans is > 256 µg/mL. The IC50 in the experiment with Vero is > 100 µg/mL.
For `Cc1ccc(C(O)Cn2cc([N+](=O)[O-])nc2Br)c(C)c1` (racemic), in that order: > 256 µg/mL and 22 µg/mL (≈ 64.7 µM).
As for `O=[N+]([O-])c1cn(CC(O)c2ccc(F)cc2)c(Br)n1` (racemic), in the experiment on Candida albicans, the MIC is > 256 µg/mL. The 50% inhibitory concentration (IC50) in the experiment on Vero is > 100 µg/mL.
Turning to `O=[N+]([O-])c1cn(CC(OCc2ccccc2F)c2ccc(Cl)cc2Cl)c(Br)n1` (racemic), the minimal inhibitory concentration (MIC) with Candida albicans is > 256 µg/mL. In addition, the half-maximal inhibitory concentration (IC50) in the experiment on Vero was > 63 µg/mL.
In the case of `O=[N+]([O-])c1cn2c(n1)OC[C@@H](OCc1ccc(OC(F)(F)F)cc1)C2` [PRETOMANID], the MIC in the experiment with Candida albicans was > 256 µg/mL.
For the compound `O=[N+]([O-])c1cn(CC(OCc2cc(F)cc(F)c2)c2ccc(Cl)cc2Cl)c(Br)n1` (racemic), in the experiment with Candida albicans, the minimum inhibitory concentration (MIC) was > 256 µg/mL. Besides, the IC50 in the experiment with Vero is > 6 µg/mL.
As to `CSc1nc([N+](=O)[O-])cn1CC(OCc1ccc(Cl)cc1)c1ccc(Cl)cc1Cl` (racemic), the minimum inhibitory concentration (MIC) with Candida albicans is > 256 µg/mL. Further, the IC50 with Vero is > 13 µg/mL.
In the case of `COc1nc([N+](=O)[O-])cn1CC(O)c1ccc(Cl)cc1` (racemic), the minimal inhibitory concentration (MIC) against Candida albicans was > 256 µg/mL. In addition, the IC50 in the experiment on Vero was > 100 µg/mL.
On to `O=[N+]([O-])c1cn(CC(O)c2ccc(Cl)cc2Cl)c(Br)n1` (racemic), for which, in the experiment on Candida albicans, the MIC was > 256 µg/mL. The midpoint of inhibition with Vero, the IC50, lay at 100 µg/mL (≈ 262 µM).
Consider `COc1nc([N+](=O)[O-])cn1CC(OCc1ccc(OC(F)(F)F)cc1)c1ccc(F)cc1F` (racemic), for which the minimal inhibitory concentration (MIC) with Candida albicans was > 256 µg/mL. Further, in the experiment with Vero, the IC50 was > 25 µg/mL.
Regarding `O=[N+]([O-])c1cn(CC(O)c2ccccc2)c(Br)n1` (racemic), in the experiment with Candida albicans, the minimum inhibitory concentration (MIC) is > 256 µg/mL. Also, the 50% inhibitory concentration (IC50) in the experiment with Vero was > 100 µg/mL.
Turning to `O=[N+]([O-])c1cn(CC(OCc2ccc(F)cc2)c2ccc(Cl)cc2Cl)cn1` (racemic), the MIC against Candida albicans was > 256 µg/mL. Also, in the experiment with Vero, the IC50 was > 16 µg/mL.
On to `COc1nc([N+](=O)[O-])cn1CC(O)c1ccc(Cl)cc1Cl` (racemic), for which the minimal inhibitory concentration (MIC) against Candida albicans is > 256 µg/mL. The same compound had an IC50 in the experiment with Vero of 100 µg/mL (≈ 301 µM).
The like results for `O=[N+]([O-])c1cn(CC(O)c2ccc(Cl)cc2Cl)cn1` (racemic) were, in that order, > 256 µg/mL and > 250 µg/mL.
For `O=[N+]([O-])c1cn(CC(OCc2ccc(F)cc2F)c2ccc(Cl)cc2Cl)cn1` (racemic), the MIC in the experiment on Candida albicans was > 256 µg/mL. In addition, the IC50 in the experiment with Vero is > 25 µg/mL.
On to `O=[N+]([O-])c1cn(CC(OCc2ccc(Cl)cc2)c2ccc(F)cc2F)c(Br)n1` (racemic), for which the MIC against Candida albicans was > 256 µg/mL. Moreover, the IC50 with Vero is > 25 µg/mL.
For the compound `CSc1nc([N+](=O)[O-])cn1CC(OCc1ccc(F)cc1)c1ccc(Cl)cc1Cl` (racemic), the MIC against Candida albicans is > 256 µg/mL. The 50% inhibitory concentration (IC50) in the experiment on Vero was > 13 µg/mL.
In the case of `COc1nc([N+](=O)[O-])cn1CC(OCc1ccc(Cl)cc1)c1ccc(Cl)cc1Cl` (racemic), the MIC in the experiment on Candida albicans is > 256 µg/mL. The IC50 in the experiment on Vero was > 8 µg/mL.
For `O=[N+]([O-])c1cn(CC(OCc2cc(F)cc(F)c2)c2ccc(Cl)cc2Cl)cn1` (racemic), the MIC against Candida albicans is > 256 µg/mL. The concentration for half-maximal inhibition (IC50) with Vero is > 25 µg/mL.
The like results for `COc1nc([N+](=O)[O-])cn1CC(O)c1ccc(F)cc1` (racemic) were, in that order, > 256 µg/mL and > 100 µg/mL.
Consider `O=[N+]([O-])c1cn(CC(OCc2ccc(OC(F)(F)F)cc2)c2ccc(F)cc2F)cn1` (racemic), for which the MIC in the experiment on Candida albicans was > 256 µg/mL. For the same compound, the IC50 in the experiment on Vero is > 50 µg/mL.
Regarding `COc1nc([N+](=O)[O-])cn1CC(O)c1ccccc1` (racemic), in the experiment on Candida albicans, the MIC is > 256 µg/mL. Also, the IC50 with Vero was > 100 µg/mL.
Regarding `O=[N+]([O-])c1cn(CC(O)c2ccc(Cl)cc2)c(Br)n1` (racemic), the MIC in the experiment on Candida albicans is > 256 µg/mL. In addition, the half-maximal inhibitory concentration (IC50) in the experiment with Vero was > 100 µg/mL.
As for `O=[N+]([O-])c1cn(CC(O)c2ccc(F)cc2F)c(Br)n1` (racemic), the MIC against Candida albicans was > 256 µg/mL. For the same compound, in the experiment on Vero, the 50% inhibitory concentration (IC50) was > 200 µg/mL.
Consider `O=[N+]([O-])c1cn(CC(OCc2ccc(F)cc2)c2ccc(F)cc2F)cn1` (racemic), for which the MIC in the experiment on Candida albicans was > 256 µg/mL. Further, in the experiment on Vero, the concentration for half-maximal inhibition (IC50) is > 50 µg/mL.
`O=[N+]([O-])c1cn(CC(OCc2ccccc2F)c2ccc(Cl)cc2Cl)cn1` (racemic): the MIC in the experiment on Candida albicans was > 256 µg/mL. Further, the 50% inhibitory concentration (IC50) in the experiment with Vero was > 63 µg/mL.
As to `COc1nc([N+](=O)[O-])cn1CC(OCc1ccc(F)cc1)c1ccc(F)cc1F` (racemic), the MIC against Candida albicans was > 256 µg/mL. The IC50 in the experiment on Vero is > 25 µg/mL.
`O=[N+]([O-])c1cn(CC(OCc2ccc(F)cc2)c2ccc(Cl)cc2Cl)c(Br)n1` (racemic): the minimal inhibitory concentration (MIC) against Candida albicans was > 256 µg/mL. In the experiment with Vero, the half-maximal inhibitory concentration (IC50) is > 16 µg/mL.
On to `COc1nc([N+](=O)[O-])cn1CC(O)c1ccc([N+](=O)[O-])cc1` (racemic), for which, in the experiment with Candida albicans, the minimum inhibitory concentration (MIC) is > 256 µg/mL. Besides, in the experiment with Vero, the half-inhibitory concentration (IC50) is > 100 µg/mL.
Regarding `O=[N+]([O-])c1cn(CC(O)c2ccc(F)cc2F)cn1` (racemic), in the experiment on Candida albicans, the MIC was > 256 µg/mL. In the experiment on Vero, this compound showed a concentration for half-maximal inhibition (IC50) of 292 µg/mL (≈ 1080 µM).
For `CSc1nc([N+](=O)[O-])cn1CC(OCc1ccc(Cl)cc1)c1ccc(F)cc1F` (racemic), in that order: > 256 µg/mL and > 13 µg/mL.
The like results for `O=[N+]([O-])c1cn(CC(OCc2ccc(Cl)cc2)c2ccc(Cl)cc2Cl)c(Br)n1` (racemic) were, in that order, > 256 µg/mL and > 62.5 µg/mL.
Regarding `O=[N+]([O-])c1cn(CC(OCc2cc(F)cc(F)c2)c2ccc(F)cc2F)cn1` (racemic), in the experiment on Candida albicans, the MIC is > 256 µg/mL. Further, the IC50 in the experiment with Vero was > 50 µg/mL.
In the case of `O=[N+]([O-])c1cn(CC(OCc2cc(F)ccc2F)c2ccc(Cl)cc2Cl)cn1` (racemic), the MIC against Candida albicans was > 256 µg/mL. For the same compound, the IC50 in the experiment on Vero is > 25 µg/mL.
Turning to `COc1nc([N+](=O)[O-])cn1CC(O)c1ccc(-c2ccccc2)cc1` (racemic), the MIC against Candida albicans was > 256 µg/mL. Moreover, the IC50 in the experiment on Vero was > 100 µg/mL.
Regarding `O=[N+]([O-])c1cn(CC(O)c2ccc(-c3ccccc3)cc2)c(Br)n1` (racemic), the minimum inhibitory concentration (MIC) against Candida albicans was > 256 µg/mL. Further, the IC50 with Vero was > 100 µg/mL.
